# Bioassay records from PubChem BioAssay.
# Lmaj promast: Leishmania major promastigote growth inhibition, primary screen | inhibition, % at 10 µM | Leishmania major promastigotes, resazurin fluorescence viability | actives 9% (n = 200,000); in the data active = inhibition above about 50%;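 also: promastigotes grown with compound for 44 hours at 28 °C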
# WT yeast gro inh: growth inhibition of WT strain, primary screen, mitochondrial fusion inhibitor project, WT and mutant strains, chemical genetic | inhibition, % at 10 µM | actives 2.1% (n = 190,000) | mitochondrial fusion phenotypic screen; in the data active = inhibition above about 58%; tested in S. cerevisiae
# ABCG2 inh: ABCG2 efflux pump inhibitors, primary screen, multiplex with ABCB1, IgMXP3 cells, flow cytometry. AID 1325, 2008. Broad substrate specificity ATP-binding cassette transporter ABCG2 (Homo sapiens), Q9UNQ0. JC-1 efflux. inhibition, % at 6.6 µM. actives 0.1% (n = 190,000);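 active = inhibition above 80%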;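 also: 0% = DMSO and 100% = nicardipine control wells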
#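 material = IgMXP3 (ABCG2) plus far-red-tagged CCRF-Adr (ABCB1) cells | amount = 3 million cells/mL, equal mix of both lines | also added = JC-1 transporter substrate | dosing = one concentration, 6.6 µM final | schedule = 10 min at 25 °C | measured by = flow cytometric JC-1 green MFI at 530 nm | read-out basis = percent efflux inhibition, scaled nicardipine 100% to DMSO 0%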
# RAM inhibit: inhibitors of the yeast RAM network, primary screen, dse1pr::URA3 reporter, 5-FOA selection; actives 1.8% (n = 190,000); S. cerevisiae dse1pr::URA3 reporter, 5-FOA growth OD615, 2 d; analog-sensitive cbk1-as2 kinase mutant strain; AID 868, 2007; inhibition, % at 50 µM;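 active = inhibition above a set limit, 3 SD over mean compound inhibition, cut at about 8.4% in these data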;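 also: 0% = DMSO-only wells with no growth and 100% = 10 µM 1-NA-PP1 full growth; inhibition rescues growth on 5-FOA so higher OD means more RAM inhibition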
# ABCB1 block: ABCB1 efflux pump inhibitors, primary screen, cell-based, multiplex, flow cytometry, ABCG2 counter-screen. actives 0.067% (n = 190,000). ATP-dependent translocase ABCB1 (Homo sapiens), P08183. CCRF-Adr cells, JC-1 efflux. inhibition, % at 6.6 µM. AID 1326, 2008; in the data active = inhibition above about 40%;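 also: 0% = vehicle and 100% = reference inhibitor; higher value means more JC-1 retained so stronger ABCB1 efflux block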
# Target sequence (P08183 whole entry, looked up): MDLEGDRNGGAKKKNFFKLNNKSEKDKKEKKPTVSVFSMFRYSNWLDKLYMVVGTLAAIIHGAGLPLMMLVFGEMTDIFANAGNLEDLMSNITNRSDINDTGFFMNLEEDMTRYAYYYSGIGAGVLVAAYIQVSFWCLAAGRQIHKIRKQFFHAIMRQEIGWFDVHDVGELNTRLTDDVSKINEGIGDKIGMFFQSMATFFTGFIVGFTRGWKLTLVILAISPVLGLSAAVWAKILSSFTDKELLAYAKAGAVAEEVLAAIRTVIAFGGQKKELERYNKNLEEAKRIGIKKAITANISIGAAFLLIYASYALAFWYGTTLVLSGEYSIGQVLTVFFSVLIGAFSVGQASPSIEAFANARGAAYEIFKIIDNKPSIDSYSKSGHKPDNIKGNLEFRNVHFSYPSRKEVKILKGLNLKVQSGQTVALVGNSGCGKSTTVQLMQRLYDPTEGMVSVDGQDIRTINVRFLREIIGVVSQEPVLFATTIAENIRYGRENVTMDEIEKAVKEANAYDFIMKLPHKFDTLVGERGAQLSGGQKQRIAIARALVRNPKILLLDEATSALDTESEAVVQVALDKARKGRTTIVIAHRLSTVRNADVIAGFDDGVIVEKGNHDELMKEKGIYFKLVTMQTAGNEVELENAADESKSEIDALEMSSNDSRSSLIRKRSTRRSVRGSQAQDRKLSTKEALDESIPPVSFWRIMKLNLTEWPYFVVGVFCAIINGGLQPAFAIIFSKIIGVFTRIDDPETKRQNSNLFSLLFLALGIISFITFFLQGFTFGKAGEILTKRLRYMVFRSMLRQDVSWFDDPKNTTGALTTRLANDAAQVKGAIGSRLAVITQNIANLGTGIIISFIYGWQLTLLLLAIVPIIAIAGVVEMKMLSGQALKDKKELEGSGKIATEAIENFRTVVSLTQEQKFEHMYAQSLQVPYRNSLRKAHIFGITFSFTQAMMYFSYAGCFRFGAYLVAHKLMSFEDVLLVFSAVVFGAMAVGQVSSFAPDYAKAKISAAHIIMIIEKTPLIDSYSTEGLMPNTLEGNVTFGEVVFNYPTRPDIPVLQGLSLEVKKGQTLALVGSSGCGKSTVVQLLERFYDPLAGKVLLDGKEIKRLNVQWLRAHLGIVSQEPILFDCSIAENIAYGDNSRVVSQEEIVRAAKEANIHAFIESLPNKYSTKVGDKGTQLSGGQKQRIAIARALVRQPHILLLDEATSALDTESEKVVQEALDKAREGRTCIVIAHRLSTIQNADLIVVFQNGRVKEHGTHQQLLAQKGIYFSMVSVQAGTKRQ
# * marks the source's active call; other numbers are inactive results; . = no result given. The list is not random: actives were taken first. Their share in the collection is about 12%.
SMILES,Lmaj promast,WT yeast gro inh,ABCG2 inh,RAM inhibit,ABCB1 block
Cn1cnc2c(=O)[nH]cc([N+](=O)[O-])c21,-5,-5,2,1,0
CS(=O)(=O)N(CC(=O)N1CCN(Cc2ccc3c(c2)OCO3)CC1)Cc1ccc(Cl)cc1,98*,15,0,2,1
Cc1ccc(C)c(NC(=O)CSc2ccc(-c3ccco3)nn2)c1,55*,-11,5,5,0
Cc1ccc(Sc2ccc([N+](=O)[O-])cc2[N+](=O)[O-])nc1,58*,17,35,0,3
Oc1ccc(C=Nc2ccccc2-c2nc3ccccc3[nH]2)cc1,13,9,23,-1,0
Cc1cccc(OCCn2nc(C(=O)O)c3ccccc3c2=O)c1,1,-4,40,4,3
CCNC(=S)N=Nc1c(O)[nH]c2ccc(C(C)C)cc12,78*,16,15,2,1
Cn1c(=O)c2c3c(sc2n2c(SCC(N)=O)nnc12)CC(C(C)(C)C)CC3 (configuration not stated),48,-7,8,2,2
CCCSc1nc2ccsc2c(=O)n1CC,8,-8,5,-1,0
O=C(c1ccco1)N1CCN(C(=O)C(Sc2ccccc2)c2ccccc2)CC1 (configuration not stated),59*,-2,8,-1,2
Cc1ccc(NC2=C/C(=N/S(=O)(=O)c3cccs3)c3ccccc3C2=O)cc1,99*,55,-3,5,0
O=C(Nc1ccc2c(c1)CCC2)c1cc(S(=O)(=O)Nc2ccc(F)cc2)c(Cl)cc1Cl,60*,48,-1,7,0
Fc1ccc(N2CCN(C(c3cccs3)c3nnnn3C3CCCC3)CC2)cc1 (configuration not stated),16,-13,4,2,1
Cc1cc(C)cc(Cn2ncc(Cl)c(Cl)c2=O)c1,19,23,1,1,0
Cc1ccc(C)c(S(=O)(=O)N(C(=O)c2ccncc2)c2ccc(OC(=O)c3ccncc3)cc2)c1,5,8,2,5,1
CCC(C)(C(=O)NC1CCCC1)N(C(=O)CC1NC(=O)NC1=O)c1c(C)n(C)n(-c2ccccc2)c1=O (configuration not stated),-5,4,2,1,0
CC(C)(C)c1ccc(NC(=O)c2ccccc2)c([N+](=O)[O-])c1,4,66*,16,3,1
COc1ccc(/C(O)=C/c2nc3ccccc3n(-c3ccccc3)c2=O)cc1,-4,.,2,4,1
COc1ccc(/C=N/NC(=O)c2ccn[nH]2)cc1COc1ccc(F)cc1,26,12,1,5,0
CCOC(=O)c1cc(C(=O)OCC)cc(-n2c(C)cc(C(=O)CN3CCOCC3)c2C)c1,93*,-1,-4,0,-4
CCc1cccc(CC)c1NC(=O)COC(=O)C1(C)CC1(Cl)Cl (configuration not stated),8,-26,2,4,1
COCCNCCOCCOc1ccc(Cl)c(C)c1,100*,6,2,2,1
Cc1ccc(C)c(NCCC#N)c1,53*,-1,-6,2,0
Cc1ccc(-n2c(SCc3cn4ccsc4n3)nc3ccccc3c2=O)cc1,85*,12,2,0,5
Cc1sc(NC(=O)Cc2ccc3c(c2)OCO3)nc1-c1ccc2c(c1)CCN2C(=O)c1ccc(F)cc1,87*,32,6,2,.
SMILES,Lmaj promast,WT yeast gro inh,ABCG2 inh,RAM inhibit,ABCB1 block
O=C1C=C(Nc2ccccc2)c2ccccc2C1=O,100*,74*,11,2,0
c1ccc(-c2nc(NCC3CCCO3)c3oc4ccccc4c3n2)cc1 (configuration not stated),55*,33,5,1,1
O=C1CC(C(=O)Nc2ccccc2)S/C(=N\NC(=O)c2ccccc2Cl)N1 (configuration not stated),-3,3,0,2,1
O=C(CCc1nnc(CCc2ccccc2)o1)N1CCCC1c1nccs1 (configuration not stated),-4,-10,4,1,2
COc1ccc(Oc2cc(C(F)(F)F)nc(N(C)C)n2)cc1,-1,-3,2,0,0
Cc1nn(Cc2ccc(Cl)cc2)c(C)c1NC(=O)c1cc(-c2ccc3c(c2)OCO3)on1,20,-8,19,5,0
O=C(OC1Cn2c(=O)ccc(=O)n2C1)c1ccccc1,-3,-8,0,3,0
Cc1ccc(C(=O)CC(=O)c2cccc(F)c2)c(O)c1,97*,69*,0,8,0
Cc1ccc(S(=O)(=O)N2C=CC(C(F)(F)F)=NCC2)cc1,-4,3,1,0,0
CC[n+]1c(/C=C/N(C)c2ccccc2)oc2ccccc21,100*,10,8,2,1
COC(=O)CCn1c(C)cc(C(=O)COc2ccccc2C(N)=O)c1C,-7,2,2,2,1
Cc1ccc(-c2cc3nc(C)cc(C)n3n2)cc1,-5,-15,2,1,1
CC1CCN(c2ccc(C(=O)NCc3ccco3)cc2[N+](=O)[O-])CC1,50*,44,30,6,2
CCn1c2ccccc2c2cc(CN3CCN(S(=O)(=O)CC)CC3)ccc21,28,28,6,0,1
O=C(CCc1ccc(Oc2cc([N+](=O)[O-])cc([N+](=O)[O-])c2)cc1)N1CCCCC1,92*,18,4,2,1
CCCCC(=O)NC(=S)Nc1cccc(NC(=O)c2ccccc2)c1,98*,7,5,6,0
COc1ccc(C2=NN3C(=O)c4c(ccc(OC)c4OC)C3C2)cc1 (configuration not stated),60*,5,2,0,0
O=C(COC(=O)/C(=C/c1cccs1)c1cccs1)NC(c1ccccc1)c1ccccc1,97*,36,30,3,2
COc1cccc(C(c2nnnn2Cc2ccco2)N2CCN(c3cccc(C)c3C)CC2)c1OC (configuration not stated),58*,55,-1,0,0
COc1cc(/C=C/C(=O)NCCN2CCOCC2)cc(OC)c1OC,46,-32,2,-1,.
O=C(/C=C/c1ccc(Cl)cc1Cl)N1CCN(c2ccccc2[N+](=O)[O-])CC1,1,24,8,8.6*,1
CSc1ccc(C(=S)N2CCN(CCO)CC2)cc1,75*,-21,0,1,0
